Laboratory results published in ChEMBL document CHEMBL1139838 (J Med Chem, 2007).
Activity calls are given as the source filed them. The calls are words filed in the database; no cut-off is given here. Where a SMILES comes first, the peptide text is derived from it. [ ]: non-standard residue; d: D form. Tic = O=C(O)[C@@H]1Cc2ccccc2CN1; Cha = N[C@@H](CC1CCCCC1)C(=O)O

Key:
[1] = target: Delta-type opioid receptor (Mus musculus) (UniProt P32300); conditions: Vas deferens
[2] = target: Mu-type opioid receptor (Cavia porcellus) (UniProt P97266); conditions: Ileum
Mu-type opioid receptor (Cavia porcellus), sequence (P97266 whole entry): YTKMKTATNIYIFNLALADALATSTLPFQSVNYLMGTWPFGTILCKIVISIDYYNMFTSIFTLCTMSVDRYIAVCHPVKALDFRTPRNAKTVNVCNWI

[3] = target: Mu-type opioid receptor (Cavia porcellus) (UniProt P97266); conditions: Ileum; remark: listed apart in the source
[4] = target: Delta-type opioid receptor (Homo sapiens) (UniProt P41143); test: Activity at human delta opioid receptor expressed in CHO cells by [35S]GTP-gamma-S binding assay; type: functional, cell-based
Delta-type opioid receptor (Homo sapiens), sequence (P41143 whole entry): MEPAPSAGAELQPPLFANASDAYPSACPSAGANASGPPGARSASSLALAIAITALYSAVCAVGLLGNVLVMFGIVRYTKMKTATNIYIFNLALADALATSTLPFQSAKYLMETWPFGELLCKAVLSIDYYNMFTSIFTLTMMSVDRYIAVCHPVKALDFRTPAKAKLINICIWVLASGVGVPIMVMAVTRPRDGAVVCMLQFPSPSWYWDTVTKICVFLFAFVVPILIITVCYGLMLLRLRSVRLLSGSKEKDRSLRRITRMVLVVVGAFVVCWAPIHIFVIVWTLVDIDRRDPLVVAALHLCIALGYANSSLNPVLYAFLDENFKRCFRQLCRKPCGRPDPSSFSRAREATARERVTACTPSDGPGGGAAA

Mu-type opioid receptor = Mu-type opioid receptor (Rattus norvegicus, UniProt P33535); test: Displacement of [3H]DAMGO from mu opioid receptor in Wistar rat brain membrane; type: cell membranes
Mu-type opioid receptor, sequence (P33535 whole entry): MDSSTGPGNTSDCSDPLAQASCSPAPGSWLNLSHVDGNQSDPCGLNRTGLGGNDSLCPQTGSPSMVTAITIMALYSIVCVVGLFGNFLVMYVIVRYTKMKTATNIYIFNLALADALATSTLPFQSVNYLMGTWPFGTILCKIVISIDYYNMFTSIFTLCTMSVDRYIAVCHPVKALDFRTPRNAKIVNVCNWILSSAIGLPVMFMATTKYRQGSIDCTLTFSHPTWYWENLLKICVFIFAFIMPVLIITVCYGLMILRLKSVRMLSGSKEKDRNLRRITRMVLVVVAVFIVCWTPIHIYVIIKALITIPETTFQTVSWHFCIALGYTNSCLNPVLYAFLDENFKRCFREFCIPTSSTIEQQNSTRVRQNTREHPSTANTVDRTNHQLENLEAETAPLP
Summary of the method: (§1)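 Wistar rat brain membranes in 50 mM Tris·HCl pH 7.4 with 200-300 µg protein. Tritiated ligand at 0.5-1 nM, with fresh unlabeled peptide at 10^-12 to 10^-5 M, for 45 min at 35 °C. Stopped by rapid GF/C filtration and ice-cold buffer washes, then scintillation counting. Nonspecific binding defined with 10 µM naloxone. Duplicates, repeated two or three times, mean ± SEM.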

[5] = target: Delta-type opioid receptor (Rattus norvegicus, UniProt P33533); test: Displacement of [3H]Ile5,6-deltorphin from delta opioid receptor in Wistar rat brain membrane; type: cell membranes
Delta-type opioid receptor, sequence (P33533 whole entry): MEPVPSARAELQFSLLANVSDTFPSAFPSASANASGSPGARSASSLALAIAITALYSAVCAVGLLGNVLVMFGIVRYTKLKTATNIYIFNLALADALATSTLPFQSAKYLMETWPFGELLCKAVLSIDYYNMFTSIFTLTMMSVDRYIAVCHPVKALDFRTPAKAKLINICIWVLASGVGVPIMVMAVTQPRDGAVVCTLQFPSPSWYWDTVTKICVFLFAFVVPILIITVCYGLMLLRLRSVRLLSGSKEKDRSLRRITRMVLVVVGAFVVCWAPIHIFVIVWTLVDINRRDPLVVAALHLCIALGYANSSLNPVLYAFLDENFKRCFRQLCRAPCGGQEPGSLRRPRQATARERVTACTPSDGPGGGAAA
Summary of the method: as §1

Delta-type opioid receptor (Mus musculus), sequence (P32300 whole entry): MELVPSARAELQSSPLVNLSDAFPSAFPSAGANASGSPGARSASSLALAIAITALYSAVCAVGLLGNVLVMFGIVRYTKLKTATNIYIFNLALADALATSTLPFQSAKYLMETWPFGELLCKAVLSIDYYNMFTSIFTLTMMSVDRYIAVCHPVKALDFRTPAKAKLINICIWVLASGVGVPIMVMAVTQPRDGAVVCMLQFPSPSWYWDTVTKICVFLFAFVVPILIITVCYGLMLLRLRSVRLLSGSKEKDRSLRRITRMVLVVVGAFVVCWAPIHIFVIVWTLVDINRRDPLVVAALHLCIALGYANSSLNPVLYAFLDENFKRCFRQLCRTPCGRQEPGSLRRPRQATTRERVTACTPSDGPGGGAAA

Structure (SMILES) | Ke [1] [nM] | Ke [3] [nM] | Activity [4] | Ki (Mu-type opioid receptor) [nM] | Ki [5] [nM] | other results
N[C@@H](Cc1ccc(O)cc1)C(=O)N1Cc2ccccc2C[C@H]1C(=O)N[C@@H](Cc1ccccc1)C(=O)N[C@@H](Cc1ccccc1)C(=O)O (H-Y[Tic]FF-OH) | 4.8 |  |  |  |  | Ke [2]: > 10000 nM
Cc1cc(O)cc(C)c1C[C@H](N)C(=O)N1Cc2ccccc2CC1C(=O)N[C@@H](C(=O)N[C@@H](Cc1ccccc1)C(N)=O)[C@H](C)C1CCCCC1 (stereo partly drawn) | 1.7 | 670 | inactive |  |  | 
Cc1cc(O)cc(C)c1C[C@H](N)C(=O)N1Cc2ccccc2C[C@H]1C(=O)N[C@H](C(=O)N[C@@H](Cc1ccccc1)C(N)=O)[C@H](C)C1CCCCC1 |  |  |  | 170 | 4.1 | 
N[C@@H](Cc1ccc(O)cc1)C(=O)N1Cc2ccccc2C[C@H]1C(=O)N[C@@H](CC1CCCCC1)C(=O)N[C@@H](Cc1ccccc1)C(=O)O (H-Y[Tic][Cha]F-OH) | 0.44 |  |  | 3600 | 0.61 | 
Cc1cc(O)cc(C)c1C[C@H](N)C(=O)N1Cc2ccccc2C[C@H]1C(=O)N[C@H](C(=O)N[C@@H](Cc1ccccc1)C(N)=O)[C@@H](C)C1CCCCC1 |  |  |  | 330 | 4 | 
NC(=O)[C@H](Cc1ccccc1)NC(=O)[C@H](Cc1ccccc1)NC(=O)[C@@H]1Cc2ccccc2CN1C(=O)[C@H](N)Cc1ccc(O)cc1 | 18 |  |  |  |  | Ke [2]: 1700 nM
Cc1cc(O)cc(C)c1C[C@H](N)C(=O)N1Cc2ccccc2C[C@H]1C(=O)N[C@@H](C(=O)N[C@@H](Cc1ccccc1)C(=O)O)[C@H](C)C1CCCCC1 |  |  |  | 580 | 2 | 
Cc1cc(O)cc(C)c1C[C@H](N)C(=O)N1Cc2ccccc2CC1C(=O)N[C@H](C(=O)N[C@@H](Cc1ccccc1)C(=O)O)[C@@H](C)C1CCCCC1 (stereo partly drawn) | 0.24 | 970 | inactive |  |  | 
Cc1cc(O)cc(C)c1C[C@H](N)C(=O)N1Cc2ccccc2CC1C(=O)N[C@H](C(=O)N[C@@H](Cc1ccccc1)C(N)=O)[C@@H](C)C1CCCCC1 (stereo partly drawn) | 0.77 | 340 | inactive |  |  | 
Cc1cc(O)cc(C)c1C[C@H](N)C(=O)N1Cc2ccccc2C[C@H]1C(=O)N[C@H](C(=O)N[C@@H](Cc1ccccc1)C(=O)O)[C@H](C)C1CCCCC1 |  |  |  | 280 | 2 | 
Cc1cc(O)cc(C)c1C[C@H](N)C(=O)N1Cc2ccccc2CC1C(=O)N[C@@H](C(=O)N[C@@H](Cc1ccccc1)C(=O)O)[C@@H](C)C1CCCCC1 (stereo partly drawn) | 0.11 | 19 | inactive |  |  | 
Cc1cc(O)cc(C)c1C[C@H](N)C(=O)N1Cc2ccccc2CC1C(=O)N[C@H](C(=O)N[C@@H](Cc1ccccc1)C(N)=O)[C@H](C)C1CCCCC1 (stereo partly drawn) | 0.68 |  | inactive |  |  | IC40 [2]: 110 nM
Cc1cc(O)cc(C)c1C[C@H](N)C(=O)N1Cc2ccccc2CC1C(=O)N[C@@H](C(=O)N[C@@H](Cc1ccccc1)C(=O)O)[C@H](C)C1CCCCC1 (stereo partly drawn) | 0.55 | 290 | inactive |  |  | 
Cc1cc(O)cc(C)c1C[C@H](N)C(=O)N1Cc2ccccc2CC1C(=O)N[C@@H](C(=O)N[C@@H](Cc1ccccc1)C(N)=O)[C@@H](C)C1CCCCC1 (stereo partly drawn) | 1.94 | 120 | inactive |  |  | 
Cc1cc(O)cc(C)c1C[C@@H](N)C(=O)N1Cc2ccccc2C[C@H]1C(=O)N[C@@H](Cc1ccccc1)C(=O)N[C@@H](Cc1ccccc1)C(=O)O | 0.2 |  |  |  |  | 
Cc1cc(O)cc(C)c1C[C@H](N)C(=O)N1Cc2ccccc2C[C@H]1C(=O)N[C@H](C(=O)N[C@@H](Cc1ccccc1)C(=O)O)[C@@H](C)C1CCCCC1 |  |  |  | 1400 | 0.48 | 
Cc1cc(O)cc(C)c1C[C@H](N)C(=O)N1Cc2ccccc2CC1C(=O)N[C@H](C(=O)N[C@@H](Cc1ccccc1)C(=O)O)[C@H](C)C1CCCCC1 (stereo partly drawn) | 0.81 |  | inactive |  |  | IC30 [2]: 150 nM
Cc1cc(O)cc(C)c1C[C@H](N)C(=O)N1Cc2ccccc2C[C@H]1C(=O)N[C@@H](C(=O)N[C@@H](Cc1ccccc1)C(N)=O)[C@H](C)C1CCCCC1 |  |  |  | 290 | 13 | 
Cc1cc(O)cc(C)c1C[C@H](N)C(=O)N1Cc2ccccc2C[C@H]1C(=O)N[C@@H](C(=O)N[C@@H](Cc1ccccc1)C(N)=O)[C@@H](C)C1CCCCC1 |  |  |  | 200 | 7 | 
Cc1cc(O)cc(C)c1C[C@H](N)C(=O)N1Cc2ccccc2C[C@H]1C(=O)N[C@@H](C(=O)N[C@@H](Cc1ccccc1)C(=O)O)[C@@H](C)C1CCCCC1 |  |  |  | 55 | 1.5 | 
